Measurements taken from ChEMBL document CHEMBL2321860, “2-Arylpyrazolo[4,3-d]pyrimidin-7-amino derivatives as new potent and selective human A3 adenosine receptor antagonists. Molecular modeling studies and pharmacological evaluation” (J Med Chem, 2013).
Calls of active or inactive are those of the source. No cut-off for these calls is given here.

What was measured:
[1] = system: HT-29; experiment: Antiapoptotic activity against human HT-29 cells assessed as cell viability at 10 uM after 48 hrs by MTT assay in presence of 1 uM oxaliplatin (reference value: 94.9 +/- 1.3%); format: functional
How it was run: (§1)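 HT-29 cells in DMEM high glucose with 20% FBS, grown to confluence and serum-starved overnight. Cells were treated for 48 h with oxaliplatin (0.3–100 μM) with or without 10 μM test compound. Viability was read as MTT reduction (1 mg/mL, 2 h, 37 °C), formazan in DMSO, absorbance 580 nm. Output is % of control, quadruplicate on at least three cell batches.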

[2] = target: T1, Adenosine receptor A2a (Homo sapiens, UniProt P29274); experiment: Displacement of [3H]ZM241385 from human A2A adenosine receptor expressed in CHO cells at 1 uM after 60 mins by scintillation counting analysis; format: cell-based
How it was run: (§2)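 Human A2A CHO membranes (50 μg protein) incubated with 1 nM [3H]ZM-241385 in 50 mM Tris-HCl, 10 mM MgCl2, pH 7.4, for 60 min at 4 °C, using 6–8 concentrations or 1 μM for % inhibition. Nonspecific binding defined with 1 μM ZM-241385. Ki via Cheng–Prusoff, mean SEM of four assays in duplicate.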

[3] = target: T2, Adenosine receptor A3 (Homo sapiens, UniProt P0DMS8); experiment: Inhibition of human A3 adenosine receptor transfected in CHO cells assessed as inhibition of forskolin-induced cyclic AMP production after 10 mins by competitive protein binding assay in presence of CI-IB-MECA; format: functional, cell-based
T2 sequence (P0DMS8 whole entry): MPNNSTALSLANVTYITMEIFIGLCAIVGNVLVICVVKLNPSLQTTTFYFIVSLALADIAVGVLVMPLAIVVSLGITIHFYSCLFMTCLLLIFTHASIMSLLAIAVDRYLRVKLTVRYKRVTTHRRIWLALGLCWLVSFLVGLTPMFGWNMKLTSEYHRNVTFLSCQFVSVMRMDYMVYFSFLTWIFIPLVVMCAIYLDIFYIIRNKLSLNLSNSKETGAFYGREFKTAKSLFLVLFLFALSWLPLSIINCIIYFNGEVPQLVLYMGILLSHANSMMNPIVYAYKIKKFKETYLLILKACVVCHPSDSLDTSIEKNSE
How it was run: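 Human A3 CHO cells (1 × 10⁶/assay) preincubated 10 min at 37 °C with adenosine deaminase and Ro 20-1724. Antagonist potency measured against 100 nM Cl-IB-MECA-mediated inhibition of 1 μM forskolin-stimulated cAMP. cAMP quantified by [3H]cAMP competition binding. IC50 by sigmoid regression, mean SEM of four experiments.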

[4] = system: Astrocyte; experiment: Antiapoptotic activity against Sprague-Dawley rat astrocytes assessed as reduction of oxaliplatin-induced caspase-3 activity at 0.1 to 10 uM after 4 hrs by fluorimetric assay; format: functional, cell-based
How it was run: (§3)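 Primary cortical astrocytes from newborn (P1–P3) rats, GFAP-positive, used 21 days after isolation and serum-starved overnight. Cells were exposed to 100 μM oxaliplatin for 4 h with test compound co-incubated. Lysates were incubated with 0.025 mM Z-DEVD-R110 at 25 °C for 30 min and read by fluorescence (ex 496/em 520 nm). Output is % of untreated control, mean SEM.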

[5] = target: T3, Adenosine receptor A1 (Homo sapiens) (UniProt P30542); experiment: Displacement of [3H]DPCPX from human A1 adenosine receptor expressed in CHO cells at 1 uM after 120 mins by scintillation counting analysis; format: cell-based
T3 sequence (whole entry): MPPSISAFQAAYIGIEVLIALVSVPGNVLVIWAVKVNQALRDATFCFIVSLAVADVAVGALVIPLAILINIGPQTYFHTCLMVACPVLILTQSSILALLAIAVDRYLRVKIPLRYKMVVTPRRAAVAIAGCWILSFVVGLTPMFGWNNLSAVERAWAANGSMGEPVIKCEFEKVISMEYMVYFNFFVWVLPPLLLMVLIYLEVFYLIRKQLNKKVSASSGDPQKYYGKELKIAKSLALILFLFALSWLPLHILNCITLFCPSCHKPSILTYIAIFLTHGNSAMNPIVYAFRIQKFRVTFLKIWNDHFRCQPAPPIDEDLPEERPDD

[6] = system: HT-29; experiment: Antiapoptotic activity against human HT-29 cells assessed as cell viability at 10 uM after 48 hrs by MTT assay in presence of 10 uM oxaliplatin (reference value: 87.2 +/- 0.9%); format: functional; settings: HT-29, 48 h, read-out: Activity; how it was run: as §1
[7] = system: HT-29; experiment: Antiapoptotic activity against human HT-29 cells assessed as cell viability at 10 uM after 48 hrs by MTT assay in presence of 0.3 uM oxaliplatin (reference value: 97.6 +/- 0.9%); format: functional; how it was run: as §1
[8] = system: HT-29; experiment: Antiapoptotic activity against human HT-29 cells assessed as cell viability at 10 uM after 48 hrs by MTT assay in presence of 3 uM oxaliplatin (reference value: 92.3 +/- 1.0%); format: functional; how it was run: as §1
[9] = system: Astrocyte; experiment: Antiapoptotic activity against Sprague-Dawley rat astrocytes assessed as reduction of oxaliplatin-induced caspase-3 activity at 1 uM after 4 hrs by fluorimetric assay; format: functional, cell-based; how it was run: as §3
[10] = system: HT-29; experiment: Antiapoptotic activity against human HT-29 cells assessed as cell viability at 10 uM after 48 hrs by MTT assay in presence of 30 uM oxaliplatin (reference value: 81.9 +/- 0.9%); format: functional; how it was run: as §1
[11] = target: T4, Adenosine receptor A3 (Rattus norvegicus) (UniProt P28647); experiment: Displacement of [125I]AB-MECA from rat A3 adenosine receptor expressed in HEK293 cells at 1 uM after 60 mins by scintillation counting analysis; format: cell-based
T4 sequence (whole entry): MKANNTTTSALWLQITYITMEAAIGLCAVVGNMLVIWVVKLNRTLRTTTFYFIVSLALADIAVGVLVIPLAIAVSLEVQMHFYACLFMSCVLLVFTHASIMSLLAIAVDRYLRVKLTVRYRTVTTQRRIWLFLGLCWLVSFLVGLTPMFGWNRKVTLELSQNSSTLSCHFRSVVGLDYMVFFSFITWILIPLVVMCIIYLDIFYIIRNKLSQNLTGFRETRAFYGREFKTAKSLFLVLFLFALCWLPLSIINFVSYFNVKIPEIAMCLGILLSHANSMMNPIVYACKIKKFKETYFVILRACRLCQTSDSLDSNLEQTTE
How it was run: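 Rat A3 receptor in HEK293 membranes (10 μg protein) incubated with 0.5 nM [125I]AB-MECA in 50 mM Tris-HCl, 10 mM MgCl2, 1 mM EDTA, pH 7.4, for 60 min at 37 °C. Nonspecific binding defined with 1 μM AB-MECA. Filtration then scintillation counting. Output is % inhibition at 1 μM.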

[12] = target: T5, Adenosine receptor A2b (Homo sapiens) (UniProt P29275); experiment: Inhibition of human A2B adenosine receptor transfected in CHO cells assessed as inhibition of NECA-induced cyclic AMP production at 1 uM after 10 mins by competitive protein binding assay; format: cell-based
T5 sequence (whole entry): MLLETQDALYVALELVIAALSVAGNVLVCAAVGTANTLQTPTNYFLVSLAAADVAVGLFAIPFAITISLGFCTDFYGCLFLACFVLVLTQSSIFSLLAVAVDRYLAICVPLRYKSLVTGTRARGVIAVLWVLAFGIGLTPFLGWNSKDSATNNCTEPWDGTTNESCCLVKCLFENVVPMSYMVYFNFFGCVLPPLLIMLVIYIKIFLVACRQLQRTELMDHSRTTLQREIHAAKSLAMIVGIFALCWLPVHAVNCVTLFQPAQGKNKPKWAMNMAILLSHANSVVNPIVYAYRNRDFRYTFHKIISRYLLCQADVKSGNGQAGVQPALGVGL
How it was run: (§4)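 Human A2B CHO cells (1 × 10⁶/assay) preincubated 10 min at 37 °C in buffer with adenosine deaminase (2 IU/mL) and Ro 20-1724. Antagonist inhibition of 200 nM NECA-stimulated cAMP measured; reaction stopped with TCA. cAMP quantified by [3H]cAMP competition with adrenal binding protein. IC50 by sigmoid fit, mean SEM of four experiments; % inhibition at 1 μM.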

[13] = system: HT-29; experiment: Antiapoptotic activity against human HT-29 cells assessed as cell viability at 10 uM after 48 hrs by MTT assay in presence of 100 uM oxaliplatin (reference value: 52.2 +/- 0.5%); format: functional; how it was run: as §1
[14] = target: T2, Adenosine receptor A3; experiment: Displacement of [125I]AB-MECA from human A3 adenosine receptor expressed in CHO cells after 60 mins by scintillation counting analysis; format: cell-based
[15] = target: T6, Adenosine receptor A2b (Homo sapiens, UniProt P29275); experiment: Inhibition of human A2B adenosine receptor transfected in CHO cells assessed as inhibition of NECA-induced cyclic AMP production after 10 mins by competitive protein binding assay; format: cell-based; how it was run: as §4
T6 sequence (P29275 whole entry): T5 sequence (whole entry)

[16] = target: T7, Adenosine receptor A1 (Homo sapiens, UniProt P30542); experiment: Displacement of [3H]DPCPX from human A1 adenosine receptor expressed in CHO cells after 120 mins by scintillation counting analysis; format: cell-based
T7 sequence (P30542 whole entry): T3 sequence (whole entry)

[17] = target: T1, Adenosine receptor A2a; experiment: Displacement of [3H]ZM241385 from human A2A adenosine receptor expressed in CHO cells after 60 mins by scintillation counting analysis; format: cell-based; how it was run: as §2
[18] = target: T8, Adenosine receptor A3 (Homo sapiens) (UniProt P0DMS8); experiment: Displacement of [125I]AB-MECA from human A3 adenosine receptor expressed in CHO cells at 1 uM after 60 mins by scintillation counting analysis; format: cell-based
T8 sequence (whole entry): T2 sequence (P0DMS8 whole entry)
How it was run: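 Human A3 CHO membranes (50 μg protein) incubated with 0.5 nM [125I]AB-MECA in 50 mM Tris-HCl, 10 mM MgCl2, 1 mM EDTA, pH 7.4, for 60 min at 37 °C. Nonspecific binding defined with 1 μM AB-MECA. Filtration then counting. Output is % inhibition at 1 μM.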

T1 sequence (P29274 whole entry): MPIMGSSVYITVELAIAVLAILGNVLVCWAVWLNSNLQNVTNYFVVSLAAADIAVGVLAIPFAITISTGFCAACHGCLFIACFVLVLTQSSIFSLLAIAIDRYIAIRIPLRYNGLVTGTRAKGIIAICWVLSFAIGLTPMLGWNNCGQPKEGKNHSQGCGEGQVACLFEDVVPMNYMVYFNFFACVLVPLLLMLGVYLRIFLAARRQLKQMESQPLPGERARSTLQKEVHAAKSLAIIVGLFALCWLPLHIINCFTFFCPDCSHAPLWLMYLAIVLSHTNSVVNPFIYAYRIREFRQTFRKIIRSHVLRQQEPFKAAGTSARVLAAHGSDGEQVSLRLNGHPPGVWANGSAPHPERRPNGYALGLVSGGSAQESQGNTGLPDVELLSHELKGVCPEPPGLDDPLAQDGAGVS

SMILES | Activity [1] | inhibition [2] | IC50 [3] | Activity [4] | inhibition [5] | viability at 10 µM [6] | Activity [7] | Activity [8] | Activity [9] | Activity [10] | inhibition [11] | inhibition [12] | Activity [13] | Ki [14] | IC50 [15] | Ki [16] | Ki [17] | inhibition [18]
COc1ccc(-n2cc3nc(-c4ccccc4)nc(NC(=O)Cc4ccccc4)c3n2)cc1 | 90.2% | 18% | 0.08 µM | Active | 29% | 82.2% | 95.1% | 86.6% | Active | 78.8% | 3% | 2% | 54.8% | 0.024 µM | – | – | – | –
Cc1nc(N)c2nn(-c3ccccc3)cc2n1 | – | – | – | – | – | – | – | – | – | – | – | – | – | – | 0.32 µM | 0.07 µM | 0.246 µM | 40%
Nc1nc(Cc2ccccc2)nc2cn(-c3ccccc3)nc12 | – | – | – | – | – | – | – | – | – | – | – | – | – | – | 0.42 µM | 0.15 µM | 0.11 µM | 39%
Nc1nc(-c2ccccc2)nc2cn(-c3ccccc3)nc12 | – | – | – | – | – | – | – | – | – | – | – | – | – | – | 0.44 µM | 0.075 µM | 0.325 µM | 48%
